The species entered for assay [1] is Canis familiaris. In words: Maximum rate of rise of the upstroke of transmembrane potential, in canine Purkinje Fibers at a concentration of 3.0 uM at 300 ms (simulating tachycardia). Type of assay: functional. As to conditions: Canis lupus familiaris, Purkinje fiber. Set-up: unit not given here. In outline:
(§1)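 Isolated canine Purkinje fiber bundles were driven by square-wave pulses 2.0 ms long at 2× threshold and equilibrated ≥1 h to steady state. Each concentration was superfused 45–60 min before recording, and action potentials were sampled at 4–6 sites per fiber in control and after drug, giving Vmax and APD to −60 mV.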

For assay [2], the species on record is Canis familiaris. In words: repolarization to reach -60mV, in canine Purkinje Fibers at a concentration of 3.0 uM at 1000 ms (simulating normal heart rate). Format: functional, Canis lupus familiaris, Purkinje fiber. In outline:
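Purkinje fiber bundles were stimulated with square-wave current pulses of 2.0 ms at twice threshold and equilibrated for at least 1 h, or until action potential parameters were steady. Each concentration was superfused for 45-60 min to reach steady state. Action potentials were recorded at four to six sites per fiber, under control and after drug.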

For assay [3], the species on record is Canis familiaris. In words: Maximum rate of rise of the upstroke of transmembrane potential, in canine Purkinje Fibers at a concentration of 3.0 uM at 1000 ms (simulating normal heart rate). Details: unit not given here. Format: functional. The conditions noted are these: Canis lupus familiaris, Purkinje fiber. In a few lines:
as §1

The species entered for assay [4] is Canis familiaris. In words: Repolarization to reach -60mV, in canine Purkinje Fibers at a concentration of 3.0 uM at 300 ms (simulating tachycardia). Type of assay: functional, Canis lupus familiaris, Purkinje fiber. In outline: as §1

`CN(Cc1cnc2ccccc2n1)CC(O)COc1ccc(NS(C)(=O)=O)cc1` (stereo not drawn): the Vmax in the assay filed under Canis familiaris [1] is 6; in the assay filed under Canis familiaris [3], 1. Also, the APD in the assay listed under Canis familiaris [2] is 26%; in the assay listed under Canis familiaris [4], 8%.

Turning to `CS(=O)(=O)Nc1ccc(OCC(O)CN2CCN(c3ccccn3)CC2)cc1` (stereo not drawn), the Vmax in the assay filed under Canis familiaris [1] is 12; in the assay listed under Canis familiaris [3] it was 9. For the same compound, the values for the APD in the assay filed under Canis familiaris [2] and in the assay listed under Canis familiaris [4] were 53% and 24%, respectively.

For the compound `COc1ccc2nc(CN(C)CC(O)COc3ccc(NS(C)(=O)=O)cc3)ccc2c1` (stereo not drawn), the Vmax in the assay filed under Canis familiaris [1] is -6; in the assay listed under Canis familiaris [3] it was 0. Further, the APD was 54% in the assay listed under Canis familiaris [2] and 16% in the assay filed under Canis familiaris [4].

Regarding `Cc1nc2ccccc2nc1CN(C)CC(O)COc1ccc(NS(C)(=O)=O)cc1` (stereo not drawn), the figures for the Vmax in the assay listed under Canis familiaris [1] and in the assay listed under Canis familiaris [3] were 3 and 7, respectively. For the same compound, the APD is 17% in the assay listed under Canis familiaris [2] and 11% in the assay filed under Canis familiaris [4].

Take `CN(Cc1ccc2cc(Cl)ccc2n1)CC(O)COc1ccc(NS(C)(=O)=O)cc1` (stereo not drawn): the Vmax in the assay filed under Canis familiaris [1] is -2; in the assay listed under Canis familiaris [3], 0. The values for the APD in the assay filed under Canis familiaris [2] and in the assay listed under Canis familiaris [4] were 65% and 29%, respectively.

With `Cc1nc2ccccc2nc1CN(C)CC(O)COc1ccc(-n2ccnc2)cc1` (stereo not drawn), the Vmax in the assay listed under Canis familiaris [1] was 10; in the assay listed under Canis familiaris [3], 13. The results for the APD in the assay listed under Canis familiaris [2] and in the assay listed under Canis familiaris [4] were 69% and 24%, respectively.

Take `Cn1c(N2CCN(CC(O)COc3ccc(NS(C)(=O)=O)cc3)CC2)nc2ccccc21` (stereo not drawn): the Vmax in the assay filed under Canis familiaris [1] is -9; in the assay listed under Canis familiaris [3], -3. Moreover, the figures for the APD in the assay filed under Canis familiaris [2] and in the assay filed under Canis familiaris [4] were 83% and 21%, respectively.

For `CN(Cc1nc2ccccc2[nH]1)CC(O)COc1ccc(NS(C)(=O)=O)cc1` (stereo not drawn), the Vmax is -11 in the assay filed under Canis familiaris [1] and 1 in the assay listed under Canis familiaris [3]. The APD in the assay listed under Canis familiaris [2] is 14%; in the assay listed under Canis familiaris [4], 3%.

Turning to `CN(Cc1ccc2ccccc2n1)CC(O)COc1ccc(C#N)cc1` (stereo not drawn), the Vmax in the assay filed under Canis familiaris [1] was 8; in the assay filed under Canis familiaris [3], 19. Besides, the APD in the assay filed under Canis familiaris [2] was 41%; in the assay filed under Canis familiaris [4] it was 0%.

Turning to `CC(C)N(Cc1ccc2ccccc2n1)CC(O)COc1ccc(NS(C)(=O)=O)cc1` (stereo not drawn), the Vmax in the assay filed under Canis familiaris [1] was -11; in the assay listed under Canis familiaris [3] it was -10. For the same compound, the APD in the assay filed under Canis familiaris [2] was 49%; in the assay filed under Canis familiaris [4], 30%.

Turning to `CN(Cc1ccc2ccccc2n1)CC(O)COc1ccc([N+](=O)[O-])cc1` (stereo not drawn), the Vmax in the assay filed under Canis familiaris [1] was -10; in the assay listed under Canis familiaris [3], 0. Besides, the APD in the assay filed under Canis familiaris [2] is 63%; in the assay filed under Canis familiaris [4], 27%.

With `CN(Cc1cc2ccccc2o1)CC(O)COc1ccc(NS(C)(=O)=O)cc1` (stereo not drawn), the Vmax in the assay filed under Canis familiaris [1] is 16; in the assay filed under Canis familiaris [3], 4. The values for the APD in the assay filed under Canis familiaris [2] and in the assay listed under Canis familiaris [4] were 47% and 16%, respectively.

In the case of `CN(Cc1nc2ccccc2n1C)CC(O)COc1ccc(NS(C)(=O)=O)cc1` (stereo not drawn), the Vmax in the assay listed under Canis familiaris [1] was 4; in the assay filed under Canis familiaris [3], 7. Also, the figures for the APD in the assay listed under Canis familiaris [2] and in the assay listed under Canis familiaris [4] were 19% and 12%, respectively.

Turning to `CN(CCCOc1ccc(NS(C)(=O)=O)cc1)Cc1cnc2ccccc2n1`, the results for the Vmax in the assay listed under Canis familiaris [1] and in the assay listed under Canis familiaris [3] were -14 and -16, respectively. Also, the values for the APD in the assay filed under Canis familiaris [2] and in the assay listed under Canis familiaris [4] were 62% and 27%, respectively.

Regarding `CN(Cc1ccc2ccccc2n1)CC(O)COc1ccc(-n2ccnc2)cc1` (stereo not drawn), the Vmax in the assay listed under Canis familiaris [1] is -11; in the assay listed under Canis familiaris [3], -15. The APD in the assay filed under Canis familiaris [2] was 39%; in the assay listed under Canis familiaris [4], 10%.

On to `CN(Cc1ccc2ccccc2n1)CC(O)COc1ccc(-c2nn[nH]n2)cc1` (stereo not drawn), for which the Vmax in the assay filed under Canis familiaris [1] was 4; in the assay listed under Canis familiaris [3] it was -10. Further, the figures for the APD in the assay filed under Canis familiaris [2] and in the assay listed under Canis familiaris [4] were 11% and 4%, respectively.

Take `CS(=O)(=O)Nc1ccc(OCC(O)CN2CCN(c3ncccn3)CC2)cc1` (stereo not drawn): the Vmax in the assay filed under Canis familiaris [1] was -12; in the assay listed under Canis familiaris [3], -17. Also, the values for the APD in the assay listed under Canis familiaris [2] and in the assay filed under Canis familiaris [4] were 23% and 15%, respectively.
